Compound activity deposited in PubChem BioAssay by several laboratories.
RAD54 inh: RAD54 (human) branch migration inhibition; Q92698; RAD54 Holliday junction branch migration, FAM/BHQ fluorescence; inhibition, % at 10.4 µM; 360,000 compounds, 0.14% hits; AID 602329;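 active = mean normalized replicate activity at least 40 and at least half of replicates scoring 40 or more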;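 also: inhibitors cause a drop in the FAM fluorescence signal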
RAD52 anneal inh: RAD52 (human) annealing inhibition; P43351; recombinant RAD52 DNA annealing, FRET fluorescence; inhibition, % at 18.7 µM; 360,000 compounds, 0.46% hits;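 active = every replicate showing at least 50% inhibition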
Neddyl block: blocks human cullin neddylation. P61081+Q13564. TR-FRET cullin neddylation, biochemical. calls only at 25 µM. 360,000 compounds, 0.58% hits. AID 651699; in the data active = inhibition above about 36%
DNA FID counter: displaces DNA intercalator in HCV helicase counter-screen. DNA fluorescent intercalator displacement, fluorescence. inhibition, % at 7.9 µM. 290,000 compounds, 0.17% hits; in the data active = inhibition above about 37%;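 also: higher means more ethidium bromide displaced from hairpin DNA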
UBC13 inh: human UBC13 polyubiquitination inhibition | P61088 | UBC13 polyubiquitin chain formation, TR-FRET | inhibition, % at 20 µM | 330,000 compounds, 0.47% hits | AID 485273; in the data active = inhibition above about 45%, passing the limit was not always enough
Apaf1 inhib: inhibitors of human Apaf-1 apoptosome. O14727. reconstituted apoptosome caspase-3 activity, DEVD-Rh110 fluorescence. inhibition, % at 20 µM. 330,000 compounds, 0.71% hits. AID 489030; active = inhibition of at least 40% at 20 µM
Target sequence (O14727 whole entry, looked up): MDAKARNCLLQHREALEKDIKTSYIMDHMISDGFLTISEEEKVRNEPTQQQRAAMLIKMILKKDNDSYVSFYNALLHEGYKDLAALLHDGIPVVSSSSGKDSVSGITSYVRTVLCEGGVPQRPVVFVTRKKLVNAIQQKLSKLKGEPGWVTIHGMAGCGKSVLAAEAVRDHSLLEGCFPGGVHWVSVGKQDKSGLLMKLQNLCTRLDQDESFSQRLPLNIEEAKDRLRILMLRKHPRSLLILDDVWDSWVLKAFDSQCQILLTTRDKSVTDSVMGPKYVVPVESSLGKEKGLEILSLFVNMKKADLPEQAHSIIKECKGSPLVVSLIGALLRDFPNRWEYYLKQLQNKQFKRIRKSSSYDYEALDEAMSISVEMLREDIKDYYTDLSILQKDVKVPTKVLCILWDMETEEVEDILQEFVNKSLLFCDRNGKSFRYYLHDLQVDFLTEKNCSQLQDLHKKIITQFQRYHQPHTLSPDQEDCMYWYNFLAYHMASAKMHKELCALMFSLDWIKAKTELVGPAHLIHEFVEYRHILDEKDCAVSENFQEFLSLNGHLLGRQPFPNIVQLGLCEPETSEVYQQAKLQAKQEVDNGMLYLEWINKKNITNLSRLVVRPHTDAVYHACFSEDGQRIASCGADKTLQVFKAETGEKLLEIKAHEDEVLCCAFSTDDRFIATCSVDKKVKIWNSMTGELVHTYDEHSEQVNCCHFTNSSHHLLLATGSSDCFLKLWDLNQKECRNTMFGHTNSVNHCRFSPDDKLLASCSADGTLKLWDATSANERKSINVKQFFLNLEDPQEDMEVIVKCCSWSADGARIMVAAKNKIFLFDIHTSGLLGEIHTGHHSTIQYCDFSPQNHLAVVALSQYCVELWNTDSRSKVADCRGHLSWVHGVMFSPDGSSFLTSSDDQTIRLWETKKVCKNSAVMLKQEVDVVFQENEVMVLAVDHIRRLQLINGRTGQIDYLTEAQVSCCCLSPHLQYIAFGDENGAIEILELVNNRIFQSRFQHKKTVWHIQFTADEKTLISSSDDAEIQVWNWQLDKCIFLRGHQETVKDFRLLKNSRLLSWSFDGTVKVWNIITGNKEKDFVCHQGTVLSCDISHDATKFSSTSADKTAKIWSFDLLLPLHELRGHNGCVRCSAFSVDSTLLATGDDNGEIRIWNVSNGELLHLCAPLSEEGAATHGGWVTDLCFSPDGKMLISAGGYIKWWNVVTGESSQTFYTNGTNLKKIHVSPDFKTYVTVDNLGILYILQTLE
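System – cell-free apoptosome with Apaf-1, procaspase-3 and caspase-9 · Buffer or medium – pH 7.5 Hepes buffer with CHAPS, BSA, DTT · Also added – cytochrome c with DEVD-Rh110 · Times – 30 min compound preincubation, 50 min activation, room temperature · Technique – Rh110 fluorescence intensity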
Hits are given with their value; 0 = inactive; - = no result given; + = active, no number; ! = not active in a repeat. An excerpt weighted towards active compounds, which were near 1.6% of everything screened.

SMILES | RAD54 inh | RAD52 anneal inh | Neddyl block | DNA FID counter | UBC13 inh | Apaf1 inhib
COc1ccc(-c2ccc3c(c2)[C@H]2[C@H](CCN2S(=O)(=O)c2ccccc2C)[C@H](CO)N3)cc1 | 0 | - | - | - | - | -
CCOC(=O)C1Cc2cc3c(cc2C1=O)CC(C(=O)OCC)C3=O (stereo not given) | - | - | - | 0 | - | -
COc1cc(OC)c2c(-c3ccccc3)cc(=O)oc2c1C(CCN1CCCCC1)c1ccc2c(c1)OCO2 (stereo not given) | 0 | 0 | 0 | - | 0 | 0
COC(=O)c1ccccc1NC(=O)Cn1c(=O)n(CCC(=O)NC2CCN(Cc3ccccc3)CC2)c(=O)c2ccccc21 | 0 | 0 | 0 | 0 | 0 | 0
Cc1ccc(S(=O)(=O)Nc2ccc3c(c2)C(=O)N([C@H](C)CO)C[C@@H](C)[C@@H](CN(C)C(=O)Nc2ccccc2)OCCCC[C@H](C)O3)cc1 | 0 | 0 | - | - | - | -
CN(C)CC(=O)Nc1ccc2c(c1)[C@H]1C[C@H](CC(=O)NCc3ccc(-c4ccccc4)cc3)O[C@H](CO)[C@H]1O2 | 0 | 62 | - | - | - | -
Clc1ccc(-c2nnc3sc(Cc4cccs4)nn23)cc1 | 0 | - | 0 | 0 | 0 | 58
C[C@H](O)C#Cc1cnc2c(c1)C(=O)N([C@H](C)CO)C[C@H](C)[C@@H](CN(C)Cc1ccc(-c3ccccc3)cc1)O2 | 0 | 0 | - | - | - | -
C[C@@H]1CN([C@H](C)CO)C(=O)Cc2cc(NS(C)(=O)=O)ccc2O[C@H]1CN(C)Cc1ccc2c(c1)OCO2 | 0 | 0 | - | - | - | -
O=C(NC[C@H]1CC[C@H]2[C@H](CN2Cc2cccc(Cl)c2)O1)C1CCC1 | - | 67 | - | - | - | -
COc1ccc(CN(C)C[C@H]2OCCCC[C@H](C)Oc3ccc(NS(=O)(=O)c4ccc(F)cc4)cc3C(=O)N([C@H](C)CO)C[C@H]2C)cc1 | 0 | 55 | - | - | - | -
C[C@H]1CCCCO[C@H](CN(C)Cc2ccccc2)[C@@H](C)CN([C@@H](C)CO)C(=O)c2cc(NS(=O)(=O)c3ccc(Cl)cc3)ccc2O1 | 0 | 0 | - | - | - | -
Cc1cc(N/N=C/c2ccccc2)nc(NCc2ccccc2)n1 | 0 | 0 | 0 | 0 | 0 | 0
CO[C@@H]1CN(C)C(=O)c2ccc(NC(=O)Nc3ccccc3F)cc2OC[C@@H](C)N(C(=O)c2cnccn2)C[C@H]1C | 0 | 0 | - | - | - | -
COc1ccccc1-c1ccc(C2[C@@H]3CN(S(=O)(=O)c4ccc(F)cc4)C[C@H]2N3)cc1 (stereo not given in full) | - | 61! | - | - | - | -
COc1ccc(CCn2c(O)cc3nn(-c4nc5ccccc5s4)c(=O)c-3c2C)cc1 | - | 0 | + | 0 | 0 | 0
CCN(CC)C(=O)[C@H]1C[C@H](CC(=O)NCCCn2ccnc2)C(=O)N2CCc3c([nH]c4cc(-c5ccco5)ccc34)[C@]12C | 0 | 0 | - | - | - | 0
O=C1C2=C(c3ccccc31)[N+](=O)C1CCCCC1N2[O-] (stereo not given) | 0 | - | 0 | 0 | 0 | 54
CC(C)c1ccc2[nH]c(O)c(N=NC(=O)c3cccc(S(=O)(=O)Nc4ccccc4Cl)c3)c2c1 | - | 0 | 0 | 0 | 0 | 0
Cc1cc(C)cc(NC(=O)[C@H](Cc2c[nH]c3ccccc23)NC(=O)[C@@H]2Cc3ccccc3CN2)c1 | 0 | 0 | 0 | 40 | 0 | 0
O=C(c1cccnc1)N1CC2(C1)[C@@H](c1ccccc1)[C@@H](CO)N2Cc1ccncc1 | - | 0 | - | - | - | -
c1ccc(CN2CCC(Nc3nc(-c4cccs4)nc4ccccc34)CC2)cc1 | - | 0 | 0 | 59 | 0 | 0
CCCC(=O)N1CCC2(CC1)CN(Cc1nccs1)[C@@H](CO)c1[nH]c3cc(OC)ccc3c12 | - | 0 | - | - | - | -
CCOc1ccc(CN(C)CC(=O)Nc2ccc3c(c2)CCC3)cc1OC | 0 | 0 | 0 | 0 | 0 | 0
COC(=O)C1CCN(CCCOc2ccc(CN3CCN(c4ccc([N+](=O)[O-])cc4)CC3)cc2)CC1 | 0 | 0 | 0 | 46.5 | 0 | 0
SMILES | RAD54 inh | RAD52 anneal inh | Neddyl block | DNA FID counter | UBC13 inh | Apaf1 inhib
COc1ccc(NC(=O)N2[C@@H]3CNC[C@H]2C3c2ccc(/C=C/c3ccccc3)cc2)cc1 (stereo not given in full) | - | 55 | - | - | - | -
Cc1noc(C)c1S(=O)(=O)Nc1ccc2c(c1)C(=O)N([C@@H](C)CO)C[C@H](C)[C@H](CN(C)Cc1ccncc1)OCCCC[C@@H](C)O2 | 0 | 0 | - | - | - | -
COc1ccccc1C#Cc1ccc([C@@H]2[C@@H](CO)N3CCCCN(C(=O)C4CCCC4)C[C@H]23)cc1 | 0 | 61.7 | - | - | - | -
CN(C)CCn1c2ccccc2c2nc3ccc([N+](=O)[O-])cc3cc21 | 0 | 0 | 0 | 48.4 | 0 | 0
O=C(O)c1cccc(N/N=C/c2sc(N3CCOCC3)nc2-c2ccccc2)c1 | 0 | - | + | 0 | 0 | 0
CNC[C@@H]1Oc2ccc(NC(=O)Nc3cccc4ccccc34)cc2C(=O)N([C@@H](C)CO)C[C@@H]1C | 0 | 0 | - | - | 48 | 57
CO[C@H]1CN(C)C(=O)c2cc(NC(=O)C3CC3)ccc2OC[C@H](C)N(Cc2cccnc2)C[C@H]1C | 0 | 0 | - | - | - | -
C[C@@H]1CN([C@@H](C)CO)C(=O)Cc2cc(NC(=O)CCCN(C)C)ccc2O[C@H]1CN(C)C(=O)Nc1ccc(F)cc1 | 0 | 0 | - | - | - | -
COc1ccccc1-c1ccc(C2[C@@H]3CN(S(=O)(=O)c4ccccc4)C[C@H]2N3)cc1 (stereo not given in full) | - | 55 | - | - | - | -
COc1ccc(S(=O)(=O)N(C)C[C@H]2OCCCC[C@@H](C)Oc3ccc(NS(C)(=O)=O)cc3C(=O)N([C@@H](C)CO)C[C@H]2C)cc1 | 0 | 0 | - | - | - | -
CCN(CC)Cc1cc(Nc2c3ccccc3nc3c4ccccc4n(C)c23)cc(CN(CC)CC)c1O | - | 106 | 0 | - | - | -
O=C(Nc1ccccc1)C1=C[C@@H](c2ccc3c(c2)Cc2ccccc2-3)C[C@@H](OCCCCO)O1 | 0 | 52 | - | - | - | -
COc1ccc(CNc2ncnc3cc(Cl)ccc23)cc1OC | - | 0 | 0 | 0 | - | -
C[C@@H](NC(=O)C[C@@H]1CC[C@H](NC(=O)Nc2ccc3c(c2)OCO3)[C@@H](CO)O1)c1ccccc1 | 0 | 0 | - | - | - | -
CC1CCCCN1CC(O)COCCC12CC3CC(CC(C3)C1)C2 (stereo not given) | 0 | 0 | 0 | 43.8 | 0 | 0
CC=Cc1ccc2n(c1=O)C[C@H]1[C@H](CO)[C@@H](C(=O)NCCC)N(C(=O)c3cccnc3)[C@@H]21 (mixture of isomers) | - | 0 | - | - | - | -
COc1cc(CNCCc2ccccc2)cc(Br)c1OCC(=O)Nc1ccccc1C | - | 0 | 0 | 44 | 0 | 0
CN(C)CC#Cc1ccc([C@@H]2[C@H](CO)N3CCCCN(C(=O)Nc4cc(F)ccc4F)C[C@@H]23)cc1 | 0 | 51 | - | - | - | -
CC(C)NC(=O)N(C)C[C@H]1OCCCC[C@@H](C)Oc2ccc(NC(=O)c3ccccc3)cc2C(=O)N([C@@H](C)CO)C[C@@H]1C | 0 | 0 | - | - | - | -
COc1ccc(S(=O)(=O)N(C)C[C@@H]2Oc3ccc(NC(=O)Nc4ccccc4)cc3CC(=O)N([C@@H](C)CO)C[C@@H]2C)cc1 | 72 | 0 | - | - | - | -
C[C@@H]1CN([C@H](C)CO)S(=O)(=O)c2ccc(C#Cc3ccc(F)cc3)cc2O[C@H]1CN(C)C(=O)CN(C)C | 0 | 61 | - | - | - | -
CC1(OC(=O)C2CCCC2)C(=O)C=C2C=C3CCCN3C=C2C1=O (stereo not given) | - | - | - | - | 0 | 0
Cn1cnc(S(=O)(=O)N[C@@H]2C=C[C@H](CC(=O)N3CCN(c4ccccc4)CC3)O[C@@H]2CO)c1 | - | 0 | - | - | - | -
